The record followed here is ChEMBL document CHEMBL4613270, “Structure-Activity Relationship Study Enables the Discovery of a Novel Berberine Analogue as the RXRα Activator to Inhibit Colon Cancer” (J Med Chem, 2020).

Calls of active or inactive are those of the source. The rule behind the calls is not given here.

The test system of data set [1] is KM12C. Briefly: Inhibition of cell proliferation of human KM12C cells at 25 to 50 uM incubated for 15 hrs by EdU assay. The format is functional, cell-based. The procedure, abridged:
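KM12C cells grown in MEM with 10% FBS, penicillin/streptomycin, nonessential amino acids and vitamins at 37 °C, 5% CO2. Proliferation was scored with an EdU incorporation kit, and cells were examined under a fluorescence microscope.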

Data set [2] has as its system HCT-116. Briefly: Inhibition of cell proliferation of human HCT116 cells at 30 to 60 uM incubated for 15 hrs by EdU assay. It is filed as functional, cell-based. The procedure, abridged:
(§1)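 Colon cancer cells treated for 15 h. Proliferation measured in 96-well plates using an EdU incorporation kit, with cells examined under a fluorescence microscope.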

In data set [3] the test system is SW-620. The experiment in a line: Inhibition of cell proliferation of human SW620 cells at 40 to 80 uM incubated for 15 hrs by EdU assay. It is filed as functional, cell-based. The procedure, abridged: as §1
Data set [4] concerns the target T1, Retinoic acid receptor RXR-alpha (Homo sapiens) (UniProt P19793).
T1 sequence (whole entry): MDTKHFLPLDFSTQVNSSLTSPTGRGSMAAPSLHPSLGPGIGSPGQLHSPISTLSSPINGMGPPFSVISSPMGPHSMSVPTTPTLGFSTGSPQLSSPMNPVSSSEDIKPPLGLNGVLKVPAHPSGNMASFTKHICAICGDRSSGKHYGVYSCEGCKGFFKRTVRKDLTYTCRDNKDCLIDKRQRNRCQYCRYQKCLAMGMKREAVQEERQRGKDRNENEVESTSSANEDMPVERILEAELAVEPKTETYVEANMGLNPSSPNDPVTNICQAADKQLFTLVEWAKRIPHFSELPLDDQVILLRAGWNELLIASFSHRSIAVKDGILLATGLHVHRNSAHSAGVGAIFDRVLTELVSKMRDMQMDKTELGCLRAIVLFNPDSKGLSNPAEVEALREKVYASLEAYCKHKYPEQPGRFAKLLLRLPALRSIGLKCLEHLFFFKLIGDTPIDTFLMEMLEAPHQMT
The experiment in a line: Activation of RXRalpha in human KM12C cells assessed as […] protein expression at 25 to 50 uM incubated for 15 hrs by Western blot analysis. It is filed as cell-based. A general note: A western blot detects proteins with antibodies after separation by electrophoresis.

Data set [5] has as its target T1, Retinoic acid receptor RXR-alpha (Homo sapiens). The experiment in a line: Activation of RXRalpha in human HCT116 cells assessed as […] protein expression at 30 to 60 uM incubated for 15 hrs by Western blot analysis. The format is cell-based. The note with it: HCT-116.
Data set [6] shares this target. The experiment in a line: Activation of RXRalpha in human KM12C cells assessed as increase transactivational activity on RXRE at 25 to 50 uM incubated for 15 hrs by luciferase reporter gene assay. The format is cell-based. The procedure, abridged: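 Endogenous RXRα transactivation on an RXRE luciferase reporter, lipofection-transfected; compound added 20 h post-transfection for 15 h; lysis in passive lysis buffer at 4 °C, 1 h; firefly and Renilla luciferase activities read by dual-luciferase assay.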
On the technique in general: A reporter such as luciferase makes a cellular process visible.

For data set [7] the target is unchanged. Briefly: Binding affinity to His-tagged RXRalpha LBD (unknown origin) expressed in Escherichia coli strain BL21 (DE3) at 200 uM by STD-NMR spectroscopy.
Data set [8] deals with KM12C. The experiment in a line: Inhibition of cell proliferation of human KM12C cells up to 100 uM in presence of RXRalpha shRNA incubated for 15 hrs by MTT assay. The format is functional, cell-based. The procedure, abridged:
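KM12C cells were transfected with control or RXRα-targeting shRNA, seeded at 1×10^4 cells/well and incubated overnight at 37 °C. Compound was then added for 15 h. MTT (5 mg/mL stock) was incubated 4 h at 37 °C, formazan dissolved in DMSO, and absorbance read at 570 nm.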

Data set [9] has as its target T1, Retinoic acid receptor RXR-alpha (Homo sapiens). Briefly: Activation of RXRalpha in human KM12C cells assessed as reduction in Cdc2 protein expression at 25 to 50 uM incubated for 15 hrs in presence of RXRalpha shRNA by Western blot analysis. The format is cell-based.
The target is the same in data set [10]. The experiment in a line: Activation of RXRalpha in human KM12C cells assessed as reduction in c-Myc protein expression at 25 to 50 uM incubated for 15 hrs in presence of RXRalpha shRNA by Western blot analysis. The format is cell-based.
Data set [11] shares this target. The experiment in a line: Activation of RXRalpha in human KM12C cells assessed as reduction in c-Myc mRNA expression at 25 to 50 uM incubated for 15 hrs in presence of RXRalpha shRNA by real-time PCR analysis. The format is cell-based. For orientation: Real-time PCR tracks product formation cycle by cycle.
The target is the same in data set [12]. The experiment in a line: Activation of RXRalpha in human KM12C cells assessed as increase in p21 (WAF1/CIP1) protein expression at 25 to 50 uM incubated for 15 hrs in presence of RXRalpha shRNA by Western blot analysis. The format is cell-based.
Data set [13] has the same target. Briefly: Activation of RXRalpha in human KM12C cells assessed as […] crease in p21 (WAF1/CIP1) mRNA expression at 25 to 50 uM incubated for 15 hrs in presence of RXRalpha shRNA by real-time PCR analysis. The format is cell-based.
The nature of data set [14]: Hepatotoxicity in BALB/c mouse xenografted with human KM12C cells assessed as induction of necrotic hepatocytes at 100 mg/kg, ig dosed daily for 15 days by H and E staining. The note with it: in vivo, po, 360 h. It is filed as toxicity, organism-based.
Data set [15] concerns MEF. The experiment in a line: Toxicity in mouse MEF cells assessed a reduction in cell viability at 6.25 to 100 uM incubated for 15 hrs by MTT assay. It is filed as cell-based. The procedure, abridged:
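HIEC-6 cells grown in MEM with 4% FBS, HEPES, GlutaMAX and 10 ng/mL EGF. MEF cells grown in DMEM high glucose with 10% FBS. Cells plated at 1×10⁴ per well and treated with a concentration series for 15 h. Viability read by MTT: 4 h at 37 °C, DMSO solubilization, absorbance at 570 nm.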

Regarding `COc1ccc2c(c1)CC[n+]1cc3c(OC)cccc3cc1-2.[Cl-]`, the inhibition result in [1], in data set [2] and in data set [3] was “Active” in each case. Moreover, the result in data set [4], in data set [5], in data set [6] and in data set [7] was Active. Also, in data set [8], the inhibition result is “inactive”. In addition, the outcome in data set [9], in [10], in data set [11], in data set [12] and in data set [13] was inactive. In addition, the Activity entry in data set [14] and in [15] was “Non-Toxic” each time.
